Data: ChEMBL document CHEMBL1671797, “Lipophilic derivatives of leu-enkephalinamide: in vitro permeability, stability and in vivo nasal delivery” (Bioorg Med Chem, 2011)
Non-standard residues stand in square brackets, D forms with d. Residues, ends and D or L forms follow the SMILES beside them. Gly(decyl) = CCCCCCCCCC[C@H](N)C(=O)O; Aoc(2) = CCCCCC[C@H](N)C(=O)O

Key:
[1] = Stability of the compound in human Caco2 cell homogenate assessed as half life by LC-MS/MS analysis; type: ADME, Colon; conditions: Caco-2 cell homogenate
Outline: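 Confluent Caco-2 cells (21–28 days) rinsed, sonicated, spun 2000 rpm 5 min; supernatant adjusted to 0.5 mg/mL protein. Homogenate mixed 1:1 with 200 µM compound in HBSS/HEPES. Sampled at 5–120 min, quenched with TFA-acidified water (pH 1–2). Endomorphin-1 run as enzyme-activity control. t1/2 by one-phase decay fit; 4 wells, ≥3 independent experiments.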

[2] = Apparent permeability across human Caco2 cells by LC-MS/MS analysis; type: ADME, cell-based; conditions: Caco-2
Outline: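 Caco-2 cells (passage 25–35, DMEM with 10% FBS, 1% NEAA) grown 21–28 days on 0.4 µm polycarbonate Transwell inserts; TEER 2.5–5 kΩ/cm2 before use. Rinsed with EDTA/DPBS then HBSS/25 mM HEPES pH 7.4, equilibrated 30 min at 37 °C. 200 µM apical dose; basolateral sampling at 30, 90, 120, 150 min. Papp from steady-state flux; 4 wells/experiment, ≥3 experiments; 14C mannitol control.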

Plasma [3] = assay: Stability of the compound in human plasma by HPLC analysis; type: ADME, cell-free
Outline: (§1)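 Compound at 1 mg/mL in PBS mixed 1:1 with human plasma from healthy volunteers at 37 °C. Aliquots taken at set times, put on ice, proteins precipitated with acetonitrile, spun 10,000 rpm 10 min. Supernatant run on C18 RP-HPLC (water/acetonitrile/TFA gradient), detection at 214 nm. Percent of initial peptide remaining plotted against time.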

[4] = Drug level in Sprague-Dawley rat blood at 1 mg/kg, intranasal after 10 mins by LC-MS/MS analysis; type: ADME, organism-based; set-up: dose 1 mg/kg; conditions: whole blood, inhaled or intranasal
Outline: (§2)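 Male Sprague–Dawley rats (450–530 g, n = 4; 2 PBS controls) under xylazine/tiletamine–zolazepam anaesthesia. Dose given as 50 µL suspension in PBS pH 7.4 through a tube inserted 15 mm into the nasal cavity. CO2 euthanasia at 10 min. Tissues and blood homogenised or diluted in cold PBS, sonicated, acetonitrile-precipitated. Quantified against standards made in brain-homogenate matrix.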

[5] = Stability of the compound in human plasma assessed as half life by HPLC analysis; type: ADME, cell-free; outline: as §1
[6] = Drug level in Sprague-Dawley rat brain at 1 mg/kg, intranasal after 10 mins by LC-MS/MS analysis; type: ADME, organism-based; set-up: dose 1 mg/kg; conditions: inhaled or intranasal, read-out: Drug uptake; outline: as §2
Plasma [7] = assay: Stability of the compound in human plasma assessed as degradation by HPLC analysis; type: ADME, cell-free; outline: as §1
[8] = Drug level in Sprague-Dawley rat olfactory bulb at 1 mg/kg, intranasal after 10 mins by LC-MS/MS analysis; type: ADME, organism-based; set-up: dose 1 mg/kg; conditions: inhaled or intranasal, read-out: Drug uptake; outline: as §2

| Compound | half-life [1] [min] | Papp [2] [×10⁻⁶ cm/s] | other results |
| --- | --- | --- | --- |
| CCCCCCCCCC[C@H](NC(C)=O)C(=O)N[C@@H](Cc1ccc(O)cc1)C(=O)NCC(=O)NCC(=O)N[C@@H](Cc1ccccc1)C(=O)N[C@@H](CC(C)C)C(N)=O (Ac-[Gly(decyl)]YGGFL-NH2) | 27 | – | – |
| CCCCCC[C@H](NC(=O)[C@H](CC(C)C)NC(=O)[C@H](Cc1ccccc1)NC(=O)CNC(=O)CNC(=O)[C@@H](N)Cc1ccc(O)cc1)C(N)=O (H-YGGFL[Aoc(2)]-NH2) | 5.4 | 0.00477 | – |
| CCCCCC[C@H](NC(=O)[C@H](CC(C)C)NC(=O)[C@H](Cc1ccccc1)NC(=O)CNC(=O)CNC(=O)[C@H](Cc1ccc(O)cc1)NC(C)=O)C(N)=O (Ac-YGGFL[Aoc(2)]-NH2) | 13.8 | 0.763 | – |
| CCCCCCCCCC[C@H](NC(=O)[C@H](CC(C)C)NC(=O)[C@H](Cc1ccccc1)NC(=O)CNC(=O)CNC(=O)[C@@H](N)Cc1ccc(O)cc1)C(N)=O (H-YGGFL[Gly(decyl)]-NH2) | 16.4 | – | – |
| CCCCCC[C@@H](N)C(=O)N[C@@H](Cc1ccc(O)cc1)C(=O)NCC(=O)NCC(=O)N[C@@H](Cc1ccccc1)C(=O)N[C@@H](CC(C)C)C(N)=O | – | – | Stability (Plasma [3]): Stable |
| CCCCCCCCCC[C@H](N)C(=O)N[C@@H](Cc1ccc(O)cc1)C(=O)NCC(=O)NCC(=O)N[C@@H](Cc1ccccc1)C(=O)N[C@@H](CC(C)C)C(N)=O (H-[Gly(decyl)]YGGFL-NH2) | 14.7 | 2.43 | – |
| CCCCCC[C@H](N)C(=O)N[C@@H](Cc1ccc(O)cc1)C(=O)NCC(=O)NCC(=O)N[C@@H](Cc1ccccc1)C(=O)N[C@@H](CC(C)C)C(N)=O | 31.7 | 2.51 | concentration at 10 min [4]: 6.53 nM; half-life [5]: 8.9 min; concentration at 10 min [6]: 13.5 nM; Stability (Plasma [7]): Unstable; concentration at 10 min [8]: 59 nM |
| CCCCCCCCCC[C@H](NC(=O)[C@H](CC(C)C)NC(=O)[C@H](Cc1ccccc1)NC(=O)CNC(=O)CNC(=O)[C@H](Cc1ccc(O)cc1)NC(C)=O)C(N)=O (Ac-YGGFL[Gly(decyl)]-NH2) | 18.4 | – | – |
| CC(C)C[C@H](NC(=O)[C@H](Cc1ccccc1)NC(=O)CNC(=O)CNC(=O)[C@@H](N)Cc1ccc(O)cc1)C(=O)O [ENKEPHALIN] | – | 0.31 | – |
| CCCCCC[C@H](NC(C)=O)C(=O)N[C@@H](Cc1ccc(O)cc1)C(=O)NCC(=O)NCC(=O)N[C@@H](Cc1ccccc1)C(=O)N[C@@H](CC(C)C)C(N)=O (Ac-[Aoc(2)]YGGFL-NH2) | 83 | 1.06 | – |
